Legend:
[1] = tested on: HT-29; assay: In vitro cytotoxicity against HT-29 (human colon) cell line.; assay type: functional, cell-based
Procedure, shortened: (§1)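 Growth-inhibition screen adapted from Bergeron et al. Cells were kept in exponential growth in EMEM with 5% FCS, 10^-2 M sodium bicarbonate, penicillin G and streptomycin (0.1 g/L each) and 2.0 mM L-glutamine. P-388 was grown as a suspension and seeded at 1 × 10^4 cells/well. A-549 and HT-29 were grown as monolayers and seeded at 2 × 10^4 cells/well.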

[2] = pKa value was determined by differential pulse polarography; assay type: physicochemical
[3] = tested on: P388; assay: In vitro cytotoxicity against P-388 (mouse leukemia) cell line.; assay type: functional, cell-based; procedure, shortened: as §1
[4] = tested on: A549; assay: In vitro cytotoxicity against A-549 (human lung carcinoma) cell line.; assay type: functional, cell-based; procedure, shortened: as §1

Structure (SMILES) | pKa [2] | IC50 [1] | IC50 [3] | IC50 [4]
Cc1ccc2nc3sc(N4CCN(C)CC4)nc3c(O)c2c1 | 10 | 17 µM | 16.9 µM | 29.6 µM
Cc1ccc2nc3sc(S(C)(=O)=O)nc3c(O)c2c1 | 4 | > 60.4 µM | > 60.4 µM | > 60.4 µM
CSc1nc2c(O)c3cc(C)ccc3nc2s1 | 4.6 | > 66.9 µM | > 66.9 µM | > 66.9 µM
CCN(CC)CCCNc1c2ccccc2nc2sc(SC)nc12 | 7.5 | 6 µM | 6 µM | 6 µM
CS(=O)(=O)c1nc2c(O)c3cc(F)ccc3nc2s1 | 5.5 | 6 µM | 6 µM | 6 µM
CS(=O)(=O)c1nc2c(O)c3ccccc3nc2s1 | 5.2 | 32.4 µM | 32.4 µM | 32.4 µM
CSc1nc2c(N(C)CCCN(C)C)c3ccccc3nc2s1 | 6.5 | 12.1 µM | 12.1 µM | 12.1 µM
CCN(CC)CCCNc1c2cc(C)ccc2nc2sc(SC)nc12 | 7.9 | 5.4 µM | 5.4 µM | 5.4 µM
Oc1c2ccccc2nc2sc(Cl)nc12 | 5.9 | 11.6 µM | 5.3 µM | 11.6 µM
Oc1c2cc(F)ccc2nc2sc(Cl)nc12 | 4.9 | 7.4 µM | 7.4 µM | 7.4 µM
Cc1ccc2nc3sc(Cl)nc3c(O)c2c1 | 5 | 34.6 µM | 34.6 µM | 34.6 µM

Continued, in another order:

pKa [2] | Structure (SMILES) | IC50 [1] | IC50 [3] | IC50 [4]
5.7 | CSc1nc2c(O)c3cc(F)ccc3nc2s1 | > 66.1 µM | > 66.1 µM | > 66.1 µM
8.6 | CN1CCN(c2nc3c(O)c4ccccc4nc3s2)CC1 | 18.8 µM | 18.8 µM | 18.8 µM
5.9 | CSc1nc2c(O)c3ccccc3nc2s1 | > 70.2 µM | > 70.2 µM | > 70.2 µM
9.3 | CCN(CC)CCNc1nc2c(O)c3ccccc3nc2s1 | 7.22 µM | 5.76 µM | 7.22 µM
8 | CN1CCN(c2nc3c(O)c4cc(F)ccc4nc3s2)CC1 | > 56.4 µM | > 56.4 µM | > 56.4 µM
8.4 | CCN(CC)CCNc1nc2c(O)c3cc(C)ccc3nc2s1 | 3.3 µM | 3.3 µM | 5.6 µM
8.3 | CCN(CC)CCNc1nc2c(O)c3cc(F)ccc3nc2s1 | 5 µM | 1.65 µM | 2.9 µM
